Laboratory results from ChEMBL document CHEMBL4270517, “New 6- and 7-heterocyclyl-1H-indole derivatives as potent tubulin assembly and cancer cell growth inhibitors” (Eur J Med Chem, 2018).
Calls of active or inactive are those of the source. No cut-off for these calls is given here.

Columns and labels:
[1] = biological target: Tubulin; test: Inhibition of tubulin polymerization (unknown origin) preincubated for 15 mins followed by GTP addition measured for 20 mins by spectrophotometric method; format: protein-complex assay, Homo sapiens
Procedure, shortened: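 Purified tubulin at 10 µM in 0.8 M monosodium glutamate pH 6.6 with 4% DMSO and varying compound; preincubated 15 min at 30 °C, chilled on ice, GTP to 0.4 mM added, turbidity at 350 nm followed 20 min at 30 °C. Extent of assembly measured; IC50 derived.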

[2] = biological target: T1, Tubulin (Homo sapiens) (UniProt P68371+Q9H4B7+P0DPH7+P68366+Q13509+Q71U36+P04350+Q3ZCM7+P07437+P68363+Q9BQE3+Q6PEY2+Q13885+Q9BVA1+Q9BUF5); test: Inhibition of tubulin polymerization in human HeLa cells assessed as fragmented or multipolar spindles formation at 20 to 50 nM by DAPI staining based immunofluorescence analysis; format: cell-based
Procedure, shortened: (§1)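 HeLa cells on poly-L-lysine coverslips treated 24 h with 20–100 nM compound, fixed in methanol 6 min, immunostained for α-tubulin (FITC secondary), DNA counterstained with DAPI; spindle and microtubule morphology of mitotic cells examined by epifluorescence microscopy with 100× oil objective.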

[3] = biological target: T1, Tubulin (Homo sapiens); test: Inhibition of tubulin polymerization in human HeLa cells assessed as microtubule asters formation at 100 nM by DAPI staining based immunofluorescence analysis; format: cell-based; procedure, shortened: as §1
[4] = biological target: T1, Tubulin (Homo sapiens); test: Inhibition of [3H]colchicine binding to tubulin (unknown origin) at 5 uM after 10 mins relative to control; format: protein-complex assay
[5] = system: MCF7; test: Growth inhibition of human MCF7 cells after 96 hrs by trypan blue exclusion assay; format: functional, cell-based; settings: MCF7, 96 h
[6] = system: NCI/ADR-RES; test: Growth inhibition of human NCI/ADR-RES cells after 96 hrs by trypan blue exclusion assay; format: functional, cell-based
[7] = system: OVCAR-8; test: Growth inhibition of human OVCAR8 cells after 96 hrs by trypan blue exclusion assay; format: functional, cell-based; settings: OVCAR-8, 96 h
[8] = biological target: T1, Tubulin (Homo sapiens); test: Inhibition of tubulin polymerization in human HeLa cells assessed as fragmented or multipolar spindles formation at 20 nM by DAPI staining based immunofluorescence analysis; format: cell-based; procedure, shortened: as §1
[9] = biological target: T1, Tubulin (Homo sapiens); test: Inhibition of tubulin polymerization in human HeLa cells assessed as formation of sparse tubulin foci at >= 50 nM by DAPI staining based immunofluorescence analysis; format: cell-based; procedure, shortened: as §1
[10] = system: HepG2; test: Growth inhibition of human HepG2 cells after 48 hrs by MTT assay; format: functional, cell-based; settings: HepG2, 48 h
[11] = system: HeLa; test: Induction of cell death in human HeLa cells at 20 nM after 24 hrs by annexin V-FITC staining based flow cytometry

Structure (SMILES) | IC50 [1] [nM] | inhibition [4] [%] | further results
COc1cc(Sc2c[nH]c3c(-c4cccs4)cccc23)cc(OC)c1OC | 570 | 89 | inhibition [2]: Active; inhibition [3]: Active
COc1cc(Sc2c[nH]c3ccc(-c4ccoc4)cc23)cc(OC)c1OC | 1800 | 63 | –
COc1cc(C(=O)c2c[nH]c3cc(-c4cccs4)ccc23)cc(OC)c1OC | 380 | 96 | –
COc1cc(C(=O)c2c[nH]c3cc(-c4ccsc4)ccc23)cc(OC)c1OC | 600 | 94 | –
COc1ccc(/C=C\c2cc(OC)c(OC)c(OC)c2)cc1O [COMBRETASTATIN A4] | – | – | IC50 [5]: 5 to 13 nM; IC50 [6]: 3.5 nM; IC50 [7]: 4 nM
COc1cc(Sc2c[nH]c3ccc(-c4ccco4)cc23)cc(OC)c1OC | 870 | 81 | –
COc1cc(Sc2c[nH]c3ccc(-c4cccs4)cc23)cc(OC)c1OC | 1300 | 76 | –
COc1cc(Sc2c[nH]c3cc(-c4ccco4)ccc23)cc(OC)c1OC | 590 | 97 | –
COc1cc(C(=O)c2c[nH]c3c(-c4cccs4)cccc23)cc(OC)c1OC | 2600 | 48 | –
COc1cc(C(=O)c2c[nH]c3c(-c4ccoc4)cccc23)cc(OC)c1OC | 3000 | 29 | –
COc1cc(Sc2c[nH]c3ccc(-c4ccsc4)cc23)cc(OC)c1OC | 1700 | 72 | –
COc1cc(Sc2c(-c3cccs3)[nH]c3ccccc23)cc(OC)c1OC | 740 | 88 | –
COc1cc(C(=O)c2c[nH]c3c(-c4ccco4)cccc23)cc(OC)c1OC | – | 70 | –
COc1cc(C(=O)c2c[nH]c3c(-c4ccsc4)cccc23)cc(OC)c1OC | 6200 | – | –
COc1cc(C(=O)c2c[nH]c3cc(-c4ccco4)ccc23)cc(OC)c1OC | 760 | 96 | –
COc1cc(Sc2c[nH]c3cc(-c4ccsc4)ccc23)cc(OC)c1OC | 580 | 97 | inhibition [8]: Active; inhibition [9]: Active
COc1cc(Sc2c[nH]c3c(-c4ccco4)cccc23)cc(OC)c1OC | 640 | 95 | –
CC(=O)O[C@H]1C(=O)[C@@]2(C)[C@H]([C@H](OC(=O)c3ccccc3)[C@]3(O)C[C@H](OC(=O)[C@H](O)[C@@H](NC(=O)c4ccccc4)c4ccccc4)C(C)=C1C3(C)C)[C@]1(OC(C)=O)CO[C@@H]1C[C@@H]2O [PACLITAXEL] | – | – | IC50 [5]: 5.5 nM; IC50 [6]: 3100 nM; IC50 [10]: 2660 nM; IC50 [7]: 4 nM
COc1cc(Sc2c[nH]c3c(-c4ccoc4)cccc23)cc(OC)c1OC | 1300 | 86 | –
COc1cc(C(=O)c2c[nH]c3cc(-c4ccoc4)ccc23)cc(OC)c1OC | 610 | 96 | –
COc1cc(Sc2c[nH]c3cc(-c4cccs4)ccc23)cc(OC)c1OC | 470 | 95 | –
CC[C@]1(O)C[C@@H]2CN(CCc3c([nH]c4ccccc34)[C@@](C(=O)OC)(c3cc4c(cc3OC)N(C)[C@H]3[C@@](O)(C(=O)OC)[C@H](OC(C)=O)[C@]5(CC)C=CCN6CC[C@]43[C@@H]65)C2)C1 | – | – | Activity [11]: Active
COc1cc(Sc2c[nH]c3c(-c4ccsc4)cccc23)cc(OC)c1OC | 1300 | 77 | –
COc1cc(Sc2c[nH]c3cc(-c4ccoc4)ccc23)cc(OC)c1OC | 2300 | 90 | –
